Laboratory results as given in ChEMBL document CHEMBL1127451, “Benzoselenazolinone derivatives designed to be glutathione peroxidase mimetics feature inhibition of cyclooxygenase/5-lipoxygenase pathways and anti-inflammatory activity” (1994).
Each block holds one compound with its values, some of them ahead of it.

Legend:
[1] = Inhibition of spontaneous lipid peroxidation at 10e-5 M in rat brain homogenate
[2] = In vitro glutathione peroxidase activity at 2*10e-7M using hydrogen peroxide, activity given in percentage of ebselen''s activity; format: functional
[3] = Inhibition of [Fe(2+)]/ascorbate-induced lipid peroxidation at 10e-5 M in rat brain homogenate
[4] = In vitro glutathione peroxidase activity at 2*10e-7M using tert-butyl hydroperoxide, activity given in percentage of ebselen''s activity; format: functional
Rattus norvegicus [5] = experiment: Tested for acute anti-inflammatory activity of carrageenan-induced foot edema in rats at dose of 3 mg/kg at time interval- 3h; format: functional
Summary of the method: (§1)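 Fasted Wistar rats (200–240 g), six per group, receive drug orally in 2% gelatin. One hour later, 0.1 mL 2% carrageenan in 9% NaCl is injected subplantar into the hind paw. Paw volume is measured by water plethysmometry at injection and at 0.5, 1, 2, 3 and 4 h. Results are percent inhibition of swelling versus vehicle-treated rats.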

Rattus norvegicus [6] = experiment: Tested for acute anti-inflammatory activity of the antirat serum-induced edema in rats at dose of 30 mg/kg at time interval- 4 hr; format: functional
Summary of the method: as §1, with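 “rabbit antirat serum” for “2% carrageenan in 9% NaCl”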

Rattus norvegicus [7] = experiment: Tested for acute anti-inflammatory activity of the antirat serum-induced edema in rats at dose of 30 mg/kg at time interval- 0.5 hr; format: functional
Summary of the method: as §1, with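 “rabbit antirat serum” for “2% carrageenan in 9% NaCl”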

Rattus norvegicus [8] = experiment: Tested for acute anti-inflammatory activity of the antirat serum-induced edema in rats at dose of 100 mg/kg at time interval- 2 hr; format: functional
Summary of the method: as §1, with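 “rabbit antirat serum” for “2% carrageenan in 9% NaCl”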

Rattus norvegicus [9] = experiment: Tested for acute anti-inflammatory activity of carrageenan-induced foot edema in rats at dose of 3 mg/kg at time interval- 4 hr; format: functional
Summary of the method: as §1

Rattus norvegicus [10] = experiment: Tested for acute anti-inflammatory activity of carrageenan-induced foot edema in rats at dose of 100 mg/kg at time interval- 1 hr; format: functional
Summary of the method: as §1

Rattus norvegicus [11] = experiment: Tested for acute anti-inflammatory activity of the antirat serum-induced edema in rats at dose of 3 mg/kg at time interval- 1 hr; format: functional
Summary of the method: as §1, with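 “rabbit antirat serum” for “2% carrageenan in 9% NaCl”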

Rattus norvegicus [12] = experiment: Tested for acute anti-inflammatory activity of carrageenan-induced foot edema in rats at dose of 30 mg/kg at time interval- 4 hr; format: functional
Summary of the method: as §1

Rattus norvegicus [13] = experiment: Tested for acute anti-inflammatory activity of the antirat serum-induced edema in rats at dose of 30 mg/kg at time interval- 1 hr; format: functional
Summary of the method: as §1, with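 “rabbit antirat serum” for “2% carrageenan in 9% NaCl”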

Rattus norvegicus [14] = experiment: Tested for acute anti-inflammatory activity of carrageenan-induced foot edema in rats at dose of 100 mg/kg at time interval- 3h; format: functional
Summary of the method: as §1

Rattus norvegicus [15] = experiment: Tested for acute anti-inflammatory activity of the antirat serum-induced edema in rats at dose of 3 mg/kg at time interval- 3h; format: functional
Summary of the method: as §1, with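 “rabbit antirat serum” for “2% carrageenan in 9% NaCl”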

Rattus norvegicus [16] = experiment: Tested for acute anti-inflammatory activity of carrageenan-induced foot edema in rats at dose of 30 mg/kg at time interval- 1 hr; format: functional
Summary of the method: as §1

Rattus norvegicus [17] = experiment: Tested for acute anti-inflammatory activity of carrageenan-induced foot edema in rats at dose of 3 mg/kg at time interval- 2 hr; format: functional
Summary of the method: as §1

Rattus norvegicus [18] = experiment: Tested for acute anti-inflammatory activity of the antirat serum-induced edema in rats at dose of 100 mg/kg at time interval- 3h; format: functional
Summary of the method: as §1, with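 “rabbit antirat serum” for “2% carrageenan in 9% NaCl”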

Rattus norvegicus [19] = experiment: Tested for acute anti-inflammatory activity of carrageenan-induced foot edema in rats at dose of 30 mg/kg at time interval- 3h; format: functional
Summary of the method: as §1

Rattus norvegicus [20] = experiment: Tested for acute anti-inflammatory activity of carrageenan-induced foot edema in rats at dose of 100 mg/kg at time interval- 2 hr; format: functional
Summary of the method: as §1

Rattus norvegicus [21] = experiment: Tested for acute anti-inflammatory activity of the antirat serum-induced edema in rats at dose of 100 mg/kg at time interval- 4 hr; format: functional
Summary of the method: as §1, with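 “rabbit antirat serum” for “2% carrageenan in 9% NaCl”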

Rattus norvegicus [22] = experiment: Tested for acute anti-inflammatory activity of the antirat serum-induced edema in rats at dose of 30 mg/kg at time interval- 2 hr; format: functional
Summary of the method: as §1, with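 “rabbit antirat serum” for “2% carrageenan in 9% NaCl”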

Rattus norvegicus [23] = experiment: Tested for acute anti-inflammatory activity of carrageenan-induced foot edema in rats at dose of 100 mg/kg at time interval- 0.5 hr; format: functional
Summary of the method: as §1

Rattus norvegicus [24] = experiment: Tested for acute anti-inflammatory activity of carrageenan-induced foot edema in rats at dose of 3 mg/kg at time interval- 1 hr; format: functional
Summary of the method: as §1

Rattus norvegicus [25] = experiment: Tested for acute anti-inflammatory activity of the antirat serum-induced edema in rats at dose of 3 mg/kg at time interval- 4 hr; format: functional
Summary of the method: as §1, with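 “rabbit antirat serum” for “2% carrageenan in 9% NaCl”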

Rattus norvegicus [26] = experiment: Tested for acute anti-inflammatory activity of the antirat serum-induced edema in rats at dose of 30 mg/kg at time interval- 3h; format: functional
Summary of the method: as §1, with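 “rabbit antirat serum” for “2% carrageenan in 9% NaCl”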

Rattus norvegicus [27] = experiment: Tested for acute anti-inflammatory activity of the antirat serum-induced edema in rats at dose of 100 mg/kg at time interval- 1 hr; format: functional
Summary of the method: as §1, with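 “rabbit antirat serum” for “2% carrageenan in 9% NaCl”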

Rattus norvegicus [28] = experiment: Tested for acute anti-inflammatory activity of the antirat serum-induced edema in rats at dose of 3 mg/kg at time interval- 0.5 hr; format: functional
Summary of the method: as §1, with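 “rabbit antirat serum” for “2% carrageenan in 9% NaCl”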

Rattus norvegicus [29] = experiment: Tested for acute anti-inflammatory activity of the antirat serum-induced edema in rats at dose of 100 mg/kg at time interval- 0.5 hr; format: functional
Summary of the method: as §1, with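 “rabbit antirat serum” for “2% carrageenan in 9% NaCl”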

Rattus norvegicus [30] = experiment: Tested for acute anti-inflammatory activity of carrageenan-induced foot edema in rats at dose of 30 mg/kg at time interval- 2 hr; format: functional
Summary of the method: as §1

Rattus norvegicus [31] = experiment: Tested for acute anti-inflammatory activity of carrageenan-induced foot edema in rats at dose of 3 mg/kg at time interval- 0.5 hr; format: functional
Summary of the method: as §1

Rattus norvegicus [32] = experiment: Tested for acute anti-inflammatory activity of the antirat serum-induced edema in rats at dose of 3 mg/kg at time interval- 2 hr; format: functional
Summary of the method: as §1, with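 “rabbit antirat serum” for “2% carrageenan in 9% NaCl”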

Rattus norvegicus [33] = experiment: Tested for acute anti-inflammatory activity of carrageenan-induced foot edema in rats at dose of 30 mg/kg at time interval- 0.5 hr; format: functional
Summary of the method: as §1

Rattus norvegicus [34] = experiment: Tested for acute anti-inflammatory activity of carrageenan-induced foot edema in rats at dose of 100 mg/kg at time interval- 4 hr; format: functional
Summary of the method: as §1

SMILES: CNc1ccccc1[Se][Se]c1ccccc1NC
inhibition [1]: 52%
GSH-Px activity [2]: 325
inhibition [3]: 37%
GSH-Px activity [4]: 267

SMILES: O=C(c1ccccc1)c1ccc2[nH]c(=O)[se]c2c1
inhibition in vivo at 3 mg/kg (Rattus norvegicus [5]): 27.5%
inhibition in vivo at 30 mg/kg (Rattus norvegicus [6]): 25.2%
inhibition in vivo at 30 mg/kg (Rattus norvegicus [7]): -9.8%
inhibition in vivo at 100 mg/kg (Rattus norvegicus [8]): 12.7%
inhibition in vivo at 3 mg/kg (Rattus norvegicus [9]): 9.6%
inhibition in vivo at 100 mg/kg (Rattus norvegicus [10]): 9.9%
inhibition in vivo at 3 mg/kg (Rattus norvegicus [11]): -16.7%
inhibition in vivo at 30 mg/kg (Rattus norvegicus [12]): 26.1%
inhibition [1]: 0%
inhibition in vivo at 30 mg/kg (Rattus norvegicus [13]): 5.3%
inhibition in vivo at 100 mg/kg (Rattus norvegicus [14]): 58.5%
inhibition in vivo at 3 mg/kg (Rattus norvegicus [15]): -14.1%
inhibition in vivo at 30 mg/kg (Rattus norvegicus [16]): 14.2%
inhibition in vivo at 3 mg/kg (Rattus norvegicus [17]): 27.8%
inhibition in vivo at 100 mg/kg (Rattus norvegicus [18]): 18%
GSH-Px activity [2]: 0
inhibition in vivo at 30 mg/kg (Rattus norvegicus [19]): 35.6%
inhibition in vivo at 100 mg/kg (Rattus norvegicus [20]): 51.6%
inhibition in vivo at 100 mg/kg (Rattus norvegicus [21]): 19.3%
inhibition in vivo at 30 mg/kg (Rattus norvegicus [22]): 25.6%
inhibition [3]: -3%
inhibition in vivo at 100 mg/kg (Rattus norvegicus [23]): -76.2%
inhibition in vivo at 3 mg/kg (Rattus norvegicus [24]): -7.8%
inhibition in vivo at 3 mg/kg (Rattus norvegicus [25]): -1.4%
inhibition in vivo at 30 mg/kg (Rattus norvegicus [26]): 19.7%
inhibition in vivo at 100 mg/kg (Rattus norvegicus [27]): 6%
inhibition in vivo at 3 mg/kg (Rattus norvegicus [28]): -41.8%
inhibition in vivo at 100 mg/kg (Rattus norvegicus [29]): -0.5%
inhibition in vivo at 30 mg/kg (Rattus norvegicus [30]): 31.7%
inhibition in vivo at 3 mg/kg (Rattus norvegicus [31]): -42.9%
inhibition in vivo at 3 mg/kg (Rattus norvegicus [32]): -10.7%
inhibition in vivo at 30 mg/kg (Rattus norvegicus [33]): -22.2%
inhibition in vivo at 100 mg/kg (Rattus norvegicus [34]): 55.5%
GSH-Px activity [4]: 0

SMILES: O=C(c1cccnc1)c1ccc2[nH]c(=O)[se]c2c1
inhibition [1]: -5%
GSH-Px activity [2]: 0
inhibition [3]: -8%
GSH-Px activity [4]: 0

SMILES: O=C(c1ccc(Cl)cc1)c1ccc2[nH]c(=O)[se]c2c1
inhibition [1]: -5%
GSH-Px activity [2]: 0
inhibition [3]: 5%
GSH-Px activity [4]: 0

SMILES: CN(C)C(=O)Nc1ccccc1[Se][Se]c1ccccc1NC(=O)N(C)C
inhibition [1]: 96%
GSH-Px activity [2]: 236
inhibition [3]: 97%
GSH-Px activity [4]: 178

SMILES: Cc1c(C)c2c(c(C)c1O)CCC(C)(C(=O)O)O2 (stereo unspecified)
GSH-Px activity [4]: 0

SMILES: Cn1c(=O)[se]c2cc(C(=O)c3ccccc3)ccc21
inhibition [1]: -1%
GSH-Px activity [2]: 0
inhibition [3]: -3%
GSH-Px activity [4]: 0

The next lines start with results.

inhibition [1]: 98%
GSH-Px activity [2]: 212
inhibition [3]: 99%
GSH-Px activity [4]: 212
SMILES: CN(C)C(=O)Nc1ccc(C(=O)c2ccccc2)cc1[Se][Se]c1cc(C(=O)c2ccccc2)ccc1NC(=O)N(C)C

inhibition [1]: 92%
GSH-Px activity [2]: 54
inhibition [3]: 97%
GSH-Px activity [4]: 245
SMILES: Nc1ccc(C(O)c2ccccc2)cc1[Se][Se]c1cc(C(O)c2ccccc2)ccc1N (stereo unspecified)

inhibition [1]: 87%
GSH-Px activity [2]: 261
inhibition [3]: 95%
GSH-Px activity [4]: 300
SMILES: Nc1ccc(C(=O)c2ccccc2)cc1[Se][Se]c1cc(C(=O)c2ccccc2)ccc1N
inhibition in vivo at 3 mg/kg (Rattus norvegicus [5]): 32.9%
inhibition in vivo at 30 mg/kg (Rattus norvegicus [6]): 5.5%
inhibition in vivo at 30 mg/kg (Rattus norvegicus [7]): -23.4%
inhibition in vivo at 100 mg/kg (Rattus norvegicus [8]): 4.9%
inhibition in vivo at 3 mg/kg (Rattus norvegicus [9]): 18.2%
inhibition in vivo at 100 mg/kg (Rattus norvegicus [10]): 40.4%
inhibition in vivo at 3 mg/kg (Rattus norvegicus [11]): -7.9%
inhibition in vivo at 30 mg/kg (Rattus norvegicus [12]): 8.5%
inhibition in vivo at 30 mg/kg (Rattus norvegicus [13]): -18.2%
inhibition in vivo at 100 mg/kg (Rattus norvegicus [14]): 9.2%
inhibition in vivo at 3 mg/kg (Rattus norvegicus [15]): 0.2%
inhibition in vivo at 30 mg/kg (Rattus norvegicus [16]): 43.3%
inhibition in vivo at 3 mg/kg (Rattus norvegicus [17]): 45%
inhibition in vivo at 100 mg/kg (Rattus norvegicus [18]): -3.9%
inhibition in vivo at 30 mg/kg (Rattus norvegicus [19]): 13.7%
inhibition in vivo at 100 mg/kg (Rattus norvegicus [20]): 29.2%
inhibition in vivo at 100 mg/kg (Rattus norvegicus [21]): 2%
inhibition in vivo at 30 mg/kg (Rattus norvegicus [22]): 0.7%
inhibition in vivo at 100 mg/kg (Rattus norvegicus [23]): -27%
inhibition in vivo at 3 mg/kg (Rattus norvegicus [24]): 39%
inhibition in vivo at 3 mg/kg (Rattus norvegicus [25]): 4.8%
inhibition in vivo at 30 mg/kg (Rattus norvegicus [26]): -3.7%
inhibition in vivo at 100 mg/kg (Rattus norvegicus [27]): 7.2%
inhibition in vivo at 3 mg/kg (Rattus norvegicus [28]): -16.8%
inhibition in vivo at 100 mg/kg (Rattus norvegicus [29]): -37.5%
inhibition in vivo at 30 mg/kg (Rattus norvegicus [30]): 18.7%
inhibition in vivo at 3 mg/kg (Rattus norvegicus [31]): -33.3%
inhibition in vivo at 3 mg/kg (Rattus norvegicus [32]): -3.3%
inhibition in vivo at 30 mg/kg (Rattus norvegicus [33]): -20.6%
inhibition in vivo at 100 mg/kg (Rattus norvegicus [34]): 5%

inhibition [1]: 100%
GSH-Px activity [2]: 68
inhibition [3]: 100%
GSH-Px activity [4]: 298
SMILES: CNc1ccc(C(=O)c2ccccc2)cc1[Se][Se]c1cc(C(=O)c2ccccc2)ccc1NC
